The list is not random: actives were taken first. Their share in the collection is about 2.3%.
TRPC4 block – blocks the mouse TRPC4 cation channel | Q9QUQ5 | HEK293 TRPC4beta/mu-opioid, DAMGO-evoked Fluo4 calcium flux; hits give low values | B-score at 10 µM | 300,000 tested, 0.39% active;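 active = B-score over 3 SD under the library average, no early fluorescence shift, positive overall ratio signal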
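Assay system: Stable TRPC4beta/mu-opioid receptor HEK293 cells | Reagent: DAMGO in two steps, submaximal then maximal | Compound dosing: Single concentration per test compound | Signal: Fluo4 Ca2+ flux fluorescence | Evaluation: Per-well B score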
TRPC4 PAM – allosterically enhances the mouse TRPC4 cation channel; Q9QUQ5; HEK293 TRPC4beta/mu-opioid, DAMGO EC20, Fluo-4 Ca2+ flux; hits give high values; B-score at 10 µM; 310,000 tested, 0.42% active;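 active = B-score of calcium response area above 5 SD of library B-scores, with initial fluorescence ratio within 5 SD of library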;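 note: B-score of integrated fluorescence ratio over time as area under calcium response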
TRPC4 act – opens the mouse TRPC4 cation channel | Q9QUQ5 | HEK293 TRPC4beta/mu-opioid, Fluo4 calcium fluorescence; hits give high values | B-score at 10 µM | 310,000 tested, 0.49% active | AID 2237;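 active = B-score above 5 SD of library B-scores, and initial fluorescence ratio not above library mean plus 5 SD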;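 note: positive B-score marks a calcium rise read as TRPC4 activation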
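Assay system: HEK293 stable line with TRPC4beta plus mu-opioid receptor. Times: dye 45 min RT, read 110 s. Measured by: kinetic Fluo4 calcium fluorescence. Measure: B score of integrated ratio. Controls: assay buffer as low control, maximal DAMGO as high control.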
TRPC6 act – activates the mouse TRPC6 cation channel; B-score at 10 µM; 310,000 tested, 0.13% active; AID 2550; Q61143; HEK293-TRPC6 membrane potential dye fluorescence; hits give high values;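 active = B-score of the integrated fluorescence ratio above library mean plus 3 SD, and starting fluorescence ratio within library mean plus 5 SD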;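 note: higher score means more depolarization so channel activation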
Target sequence (Q61143 whole entry, looked up): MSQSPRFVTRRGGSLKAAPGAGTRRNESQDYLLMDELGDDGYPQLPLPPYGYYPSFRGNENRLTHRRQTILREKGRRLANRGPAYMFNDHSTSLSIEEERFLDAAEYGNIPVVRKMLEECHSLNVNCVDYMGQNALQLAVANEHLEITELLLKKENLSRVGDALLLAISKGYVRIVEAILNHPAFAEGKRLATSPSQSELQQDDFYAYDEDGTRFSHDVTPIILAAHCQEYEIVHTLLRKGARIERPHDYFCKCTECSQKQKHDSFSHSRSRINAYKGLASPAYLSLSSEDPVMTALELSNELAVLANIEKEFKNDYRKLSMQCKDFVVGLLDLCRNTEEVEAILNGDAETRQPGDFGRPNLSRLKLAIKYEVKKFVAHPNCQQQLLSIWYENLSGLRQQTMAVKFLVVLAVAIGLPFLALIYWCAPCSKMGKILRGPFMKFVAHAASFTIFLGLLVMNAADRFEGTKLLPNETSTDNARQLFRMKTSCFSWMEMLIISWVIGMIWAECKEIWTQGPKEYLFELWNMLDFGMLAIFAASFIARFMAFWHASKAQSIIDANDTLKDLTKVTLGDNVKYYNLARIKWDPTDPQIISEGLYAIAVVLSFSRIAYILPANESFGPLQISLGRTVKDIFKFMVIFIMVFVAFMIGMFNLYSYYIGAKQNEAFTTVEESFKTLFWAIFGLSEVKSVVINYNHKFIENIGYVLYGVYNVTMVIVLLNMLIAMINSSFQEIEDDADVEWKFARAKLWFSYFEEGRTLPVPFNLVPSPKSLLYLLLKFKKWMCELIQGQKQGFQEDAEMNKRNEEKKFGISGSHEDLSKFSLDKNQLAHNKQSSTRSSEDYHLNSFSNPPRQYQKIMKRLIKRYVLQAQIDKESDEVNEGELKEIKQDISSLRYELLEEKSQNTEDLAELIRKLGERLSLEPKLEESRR
TRPC6 inhibitor – inhibitors of mouse TRPC6 channel. Q61143. HEK293-TRPC6, membrane potential dye, ACh-evoked depolarization; hits give low values. B-score at 10 µM. 310,000 tested, 1.1% active;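 active = B-score under library mean minus 3 SD, initial fluorescence not abnormally high, positive integrated signal ratio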;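 note: B-score derived from integrated fluorescence ratio over the kinetic read; more negative B-score means stronger inhibition of depolarization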
* = called active by the depositor; i = inactive; . = no result shown.

SMILES | TRPC4 block | TRPC4 PAM | TRPC4 act | TRPC6 act | TRPC6 inhibitor
COc1ccc(N2CCN(c3cc(C)c4ccc(O)cc4n3)CC2)cc1 | i | i | i | i | i
O=C(Nc1cccc(-c2ccc(N3CCOCC3)nn2)c1)c1ccc(F)cc1F | i | i | i | i | i
Cc1ccccc1NC(=S)NCC(c1cccnc1)N(C)C (configuration not stated) | i | i | 136* | i | i
CC(=O)NC(=S)Nc1ccc(NC(=O)c2cccnc2Cl)cc1 | i | i | i | i | i
CCn1c(COC(=O)CNC(=O)c2cc(OC)c(OC)c(OC)c2)nc2cc(S(=O)(=O)N(C)C)ccc21 | i | i | i | i | i
COc1ccc(CCNC(=O)CCn2c(=O)c3cccn3c3cccnc32)cc1OC | i | i | i | i | i
CCN(CC)S(=O)(=O)c1ccc(N2CCOCC2)c(NC(=O)C2=COCCO2)c1 | i | i | i | i | i
Cc1cccc(/C=N/NC(=O)c2cccc(Cl)c2)n1 | i | 21* | i | i | i
CCOC(=O)c1c(S(=O)(=O)N2CCC(C)CC2)c(C)n(C)c1C | i | i | i | i | i
CCCCN(CC)CCCNC(=O)CN1C(=O)CSc2ccc(S(=O)(=O)N3CCOCC3)cc21 | i | i | 55* | i | i
CN(CCc1ccccc1)C(=O)CCc1nnc(Cc2ccc3c(c2)OCO3)o1 | i | i | i | i | i
CCOC(=O)C1CCN(C(=O)CCNS(=O)(=O)c2ccc3c(c2)CCN3C(=O)CC)CC1 | i | i | i | i | i
C=CCn1c(SCC(=O)Nc2ccc(S(N)(=O)=O)cc2)nnc1-c1cnccn1 | i | i | i | i | i
S=C(NCc1ccccc1)N1CCN(C2CCCCC2)CC1 | i | i | 76* | i | i
C[C@@H](C(=O)N1CCN(Cc2ccc3c(c2)OCO3)CC1)n1nnc2ccccc2c1=O | i | i | i | i | i
CN(C)CC1CCCCC1OC(=O)c1ccc(Br)cc1 (configuration not stated) | -6* | i | i | i | i
CC1CN(C)C(C)c2c1oc1ccc(N)cc21 (configuration not stated) | i | i | 239* | i | i
CCn1c(N2CCN(CC(=O)Nc3cccc(C)c3C)CC2)nc2ccccc21 | i | i | 147* | i | i
O=C(Nc1ccccc1O)c1cccc(S(=O)(=O)Nc2ccccc2O)c1 | i | i | i | i | i
COCCn1c(=O)[nH]c(=O)c2cc(C(=O)c3cc(Cl)ccc3O)cnc21 | i | i | i | i | i
COc1cccc(CN(C(=O)c2ccc([N+](=O)[O-])cc2)C2CCS(=O)(=O)C2)c1 (configuration not stated) | i | i | i | i | i
O=C(NCc1ccc(F)cc1)c1c2c(nc3ccccc13)CCN(Cc1ccccc1)C2 | i | i | i | i | i
CCOCCCNC(=O)c1cn(CC)c2ccc(S(=O)(=O)N(C)C3CCCCC3)cc2c1=O | i | i | i | i | i
Cc1ccccc1Cn1c(CN2CCc3ccccc3C2)nc2c1c(=O)n(C)c(=O)n2C | i | 119* | 52* | i | i
O=C(CN1CCN(S(=O)(=O)c2ccc(Br)cc2)CC1)N/N=C/c1cccs1 | i | i | i | i | i
SMILES | TRPC4 block | TRPC4 PAM | TRPC4 act | TRPC6 act | TRPC6 inhibitor
NC(N)=NC(=O)Cc1c(Cl)cccc1Cl | i | i | 46* | i | i
O=C(CSc1nnc(NC(=O)c2ccccc2)s1)NCc1ccco1 | i | i | i | i | i
CCOC(=O)/C(=N\O)C1=NC(C)(C)Cc2ccccc21 | i | i | i | i | i
CC(NS(=O)(=O)OCC(Cl)(Cl)Cl)c1ccc(Br)cc1 (configuration not stated) | i | 15* | i | i | i
COC1CCN(C(=O)C2CCC(=O)N(CCc3cccc(F)c3)C2)CC1 (configuration not stated) | i | i | i | i | i
CC(C)c1c(O)nc(SCCC(=O)O)[nH]c1=O | i | i | i | i | i
Cc1ccc(SC[C@H](Cc2ccccc2)N2CCN(CC(C)C)CCC2=O)cc1 | . | i | 47* | i | i
C/C(CC(=O)Nc1ccc(C)c(Cl)c1)=N\NC(=O)c1cccc(O)c1 | i | i | i | i | i
CC(=O)c1c(C)nn(CC(=O)NC2CCCN(Cc3ccc(CC(C)C)cc3)C2)c1C (configuration not stated) | i | i | 111* | i | i
Cc1cc(Cl)cc(Cl)c1OCCN1CCCC1 | i | i | i | i | i
Oc1c(CN2CCCCC2)cc(Br)c2cccnc12 | -7* | i | i | i | i
COC(=O)C1=C(C)N(Cc2ccccc2)C(=S)N[C@H]1c1cccc(F)c1 | -5* | i | i | i | i
CCC(C)(C)n1nnnc1C(c1ccc(O)c(OC)c1)N1CCN(c2nc3ccccc3s2)CC1 (configuration not stated) | i | i | 58* | i | i
CCCN(c1nc(C)cc(OC)n1)S(=O)(=O)c1ccccc1 | -5* | i | i | i | i
O=[N+]([O-])c1cccc(-c2nnc(C3CC3)o2)c1 | -6* | i | i | i | i
O=[N+]([O-])c1ccc(N2CCOCC2)nc1 | i | i | i | i | i
COc1ccccc1N1CCN(C2CCCN(S(=O)(=O)c3ccccc3)C2)CC1 (configuration not stated) | -6* | i | i | i | i
Cn1c2ccccc2c(=O)c2c(=O)n(-c3ccccc3)c(-c3ccc(C(C)(C)C)cc3)nc21 | i | 21* | i | i | i
Cc1cccc(N2CCN(C(=O)c3ccc(N4CCCC4=O)cc3)CC2C)c1 (configuration not stated) | i | i | i | i | i
CC(SCc1ccccc1)C(=O)NCc1ccccn1 (configuration not stated) | i | 10* | i | i | i
CN(C)c1ccc(NC(=O)CSc2nnc(-c3ccco3)c(-c3ccco3)n2)cc1 | i | i | i | i | -5*
Cc1csc(NC(=O)C(NC(=O)c2ccccc2F)C(C)C)n1 (configuration not stated) | i | i | i | i | i
CC(C)Cc1nnc(NC(=O)C2CCCC2)s1 | i | i | i | i | i
CCOC(=O)C1=NNC2(c3ccc(C)cc3)C(=O)N(c3ccc(Cl)cc3)C(=O)C12 (configuration not stated) | i | i | i | i | i
Cc1ccc(C)c(NC(=S)NCC(c2ccccc2)N(C)C)c1 (configuration not stated) | i | i | 180* | i | i
